Results as given in ChEMBL document CHEMBL4049413, “High-content screen using zebrafish (Danio rerio) embryos identifies a novel kinase activator and inhibitor” (Bioorg Med Chem Lett, 2017).
pEC50, pIC50: −log10 of the molar value. Calls of active or inactive are those of the source. The rule behind the calls is not given here.

Key:
[1] = species: Danio rerio; test: Induction of morphological changes in 14 hrs post fertilized zebra fish embryo assessed as defect in somite development at 100 uM by microscopic method; assay type: functional
Method in brief: (§1)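 Embryos staged and placed in 12-well plates in E3 medium with 1% DMSO within 6 hpf, ~30 embryos per well. Continuous exposure from 6–30 hpf at varied concentrations up to 200 uM. For the timing window, 100 uM exposure began at different developmental times and all embryos were scored at 30 hpf. Notochord, somite and tail phenotypes were scored by microscopy.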

[2] = species: Danio rerio; test: Induction of morphological changes in 6 to 14 hrs post fertilized zebra fish embryo assessed as defect in notochord development at 100 uM by microscopic method; assay type: functional; method in brief: as §1
[3] = species: Danio rerio; test: Induction of morphological changes in 6 to 14 hrs post fertilized zebra fish embryo assessed as defect in somite development at 100 uM by microscopic method; assay type: functional; method in brief: as §1
[4] = species: Danio rerio; test: Induction of morphological changes in 30 hrs post fertilized zebra fish embryo assessed as defect in notochord development up to 200 uM by microscopic method; assay type: functional; method in brief: as §1
[5] = target: Albumin (Bos taurus, UniProt P02769); test: Binding affinity to bovine serum albumin by tryptophan quenching based HTS assay; assay type: ADME
Chain of Albumin (P02769 whole entry): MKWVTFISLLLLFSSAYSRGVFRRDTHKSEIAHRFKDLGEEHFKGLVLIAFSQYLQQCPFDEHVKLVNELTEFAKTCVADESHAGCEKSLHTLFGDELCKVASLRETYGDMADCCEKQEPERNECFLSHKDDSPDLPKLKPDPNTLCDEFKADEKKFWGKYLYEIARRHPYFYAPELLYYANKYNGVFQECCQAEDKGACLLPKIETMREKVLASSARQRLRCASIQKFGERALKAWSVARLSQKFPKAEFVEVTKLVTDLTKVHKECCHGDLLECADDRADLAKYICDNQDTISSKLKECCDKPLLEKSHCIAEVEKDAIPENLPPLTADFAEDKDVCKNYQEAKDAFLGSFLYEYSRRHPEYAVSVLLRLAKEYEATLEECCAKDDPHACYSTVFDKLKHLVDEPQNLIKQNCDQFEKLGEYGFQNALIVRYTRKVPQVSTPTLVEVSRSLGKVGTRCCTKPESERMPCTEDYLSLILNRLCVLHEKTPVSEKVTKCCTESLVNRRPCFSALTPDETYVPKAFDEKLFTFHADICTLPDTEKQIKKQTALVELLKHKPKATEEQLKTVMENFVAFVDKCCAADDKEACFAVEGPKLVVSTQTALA
Method in brief: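 Bovine serum albumin binding screened in HTS format by quenching of intrinsic BSA tryptophan fluorescence, Ex/Em 280/340 nm; IC50 derived from the quenching response.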

[6] = species: Danio rerio; test: Induction of morphological changes in 22 hrs post fertilized zebra fish embryo at 100 uM by microscopic method; assay type: functional; method in brief: as §1
[7] = species: Danio rerio; test: Induction of morphological changes in 6 hrs post fertilized zebra fish embryo assessed as defect in tail musculature by measuring downward c-bend of body axis up to 200 uM by microscopic method; assay type: functional; method in brief: as §1
[8] = species: Danio rerio; test: Induction of morphological changes in 14 hrs post fertilized zebra fish embryo assessed as defect in notochord development at 100 uM by microscopic method; assay type: functional; method in brief: as §1
[9] = target: Death-associated protein kinase 2 (Homo sapiens) (UniProt Q9UIK4); test: Activation of human DAPK2 using KKLNRTLSFAEPG as substrate in presence of [gamma-33P]-ATP
Chain of Death-associated protein kinase 2 (Homo sapiens) (Q9UIK4 whole entry, looked up): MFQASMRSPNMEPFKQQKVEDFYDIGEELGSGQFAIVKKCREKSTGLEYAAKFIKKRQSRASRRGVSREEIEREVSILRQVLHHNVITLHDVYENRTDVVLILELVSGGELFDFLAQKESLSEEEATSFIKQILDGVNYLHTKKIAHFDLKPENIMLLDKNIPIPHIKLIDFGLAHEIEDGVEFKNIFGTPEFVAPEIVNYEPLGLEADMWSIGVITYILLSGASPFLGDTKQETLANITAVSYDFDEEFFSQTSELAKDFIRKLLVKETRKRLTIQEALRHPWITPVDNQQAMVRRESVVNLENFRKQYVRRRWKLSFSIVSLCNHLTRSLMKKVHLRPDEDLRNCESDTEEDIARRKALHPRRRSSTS

[10] = species: Homo sapiens; test: Substrate activity at P-gp in human […] cells assessed as intracellular rhodamine123 accumulation at 50 uM after 2 hrs by fluorescence-based HTS assay; assay type: cell-based
Method in brief: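 MDA-MB-231 breast cancer cells in 96-well plates were pretreated with compound for 2 h, then intracellular rhodamine 123 accumulation was measured by fluorescence (Ex/Em 485/528). Verapamil at 20 uM served as positive control.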

[11] = target: Serine/threonine-protein kinase pim-3 (Homo sapiens, UniProt Q86V86); test: Inhibition of human PIM3 using RSRHSSYPAGT as substrate in presence of [gamma-33P]-ATP
[12] = target: Serine/threonine-protein kinase pim-2 (Homo sapiens) (UniProt Q9P1W9); test: Inhibition of human PIM2 using RSRHSSYPAGT as substrate in presence of [gamma-33P]-ATP
Chain of Serine/threonine-protein kinase pim-2 (Homo sapiens) (Q9P1W9 whole entry, looked up): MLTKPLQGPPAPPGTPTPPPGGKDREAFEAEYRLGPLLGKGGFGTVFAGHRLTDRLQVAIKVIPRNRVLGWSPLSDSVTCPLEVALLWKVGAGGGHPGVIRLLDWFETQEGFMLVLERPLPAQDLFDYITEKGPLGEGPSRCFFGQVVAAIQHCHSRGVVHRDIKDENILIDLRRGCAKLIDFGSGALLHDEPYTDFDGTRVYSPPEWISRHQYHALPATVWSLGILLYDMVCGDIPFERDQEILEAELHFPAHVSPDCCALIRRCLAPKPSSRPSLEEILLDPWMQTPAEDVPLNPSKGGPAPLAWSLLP

[13] = species: Danio rerio; test: Toxicity in 6 to 30 hrs post fertilized zebra fish embryo assessed as death at 200 uM by microscopic method; conditions: zebrafish
Method in brief: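 Staged zebrafish embryos placed in 12-well plates in E3 embryo medium within 6 hpf and exposed from 6 to 30 hpf in E3 with 1% DMSO, with or without compound, ~30 embryos per group (at most 30 per well). Wells were inspected under a dissecting microscope, and death was scored as loss of embryonic structure.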

[14] = target: Death-associated protein kinase 3 (Homo sapiens) (UniProt O43293); test: Activation of human DAPK3 using KKLNRTLSFAEPG as substrate in presence of [gamma-33P]-ATP
Chain of Death-associated protein kinase 3 (Homo sapiens) (O43293 whole entry, looked up): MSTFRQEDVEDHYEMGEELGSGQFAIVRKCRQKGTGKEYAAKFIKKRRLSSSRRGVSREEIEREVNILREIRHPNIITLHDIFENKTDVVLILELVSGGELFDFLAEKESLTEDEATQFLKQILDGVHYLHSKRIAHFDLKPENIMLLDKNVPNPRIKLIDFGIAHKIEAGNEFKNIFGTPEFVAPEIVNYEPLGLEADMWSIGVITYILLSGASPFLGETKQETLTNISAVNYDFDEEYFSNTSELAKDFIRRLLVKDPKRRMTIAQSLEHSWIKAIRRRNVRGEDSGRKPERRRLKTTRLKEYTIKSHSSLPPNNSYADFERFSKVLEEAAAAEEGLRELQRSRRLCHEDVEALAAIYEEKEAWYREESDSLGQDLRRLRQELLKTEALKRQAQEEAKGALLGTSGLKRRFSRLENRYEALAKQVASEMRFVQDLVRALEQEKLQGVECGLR

[15] = target: Serine/threonine-protein kinase pim-1 (Homo sapiens) (UniProt P11309); test: Inhibition of human PIM1 using KKRNRTLTK as substrate in presence of [gamma-33P]-ATP
Chain of Serine/threonine-protein kinase pim-1 (Homo sapiens) (P11309 whole entry, looked up): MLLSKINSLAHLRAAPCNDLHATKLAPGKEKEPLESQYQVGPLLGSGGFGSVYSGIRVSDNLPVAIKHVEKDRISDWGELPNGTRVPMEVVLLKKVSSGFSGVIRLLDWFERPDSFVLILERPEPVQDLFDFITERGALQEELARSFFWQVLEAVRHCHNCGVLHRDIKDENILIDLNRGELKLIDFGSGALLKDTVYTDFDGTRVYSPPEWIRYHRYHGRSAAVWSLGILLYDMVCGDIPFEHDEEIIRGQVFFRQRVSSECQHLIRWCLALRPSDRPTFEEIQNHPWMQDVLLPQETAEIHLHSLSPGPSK

[16] = target: Death-associated protein kinase 1 (Homo sapiens, UniProt P53355); test: Activation of human DAPK1 using KKLNRTLSFAEPG as substrate in presence of [gamma-33P]-ATP
Chain of Death-associated protein kinase 1 (P53355 whole entry): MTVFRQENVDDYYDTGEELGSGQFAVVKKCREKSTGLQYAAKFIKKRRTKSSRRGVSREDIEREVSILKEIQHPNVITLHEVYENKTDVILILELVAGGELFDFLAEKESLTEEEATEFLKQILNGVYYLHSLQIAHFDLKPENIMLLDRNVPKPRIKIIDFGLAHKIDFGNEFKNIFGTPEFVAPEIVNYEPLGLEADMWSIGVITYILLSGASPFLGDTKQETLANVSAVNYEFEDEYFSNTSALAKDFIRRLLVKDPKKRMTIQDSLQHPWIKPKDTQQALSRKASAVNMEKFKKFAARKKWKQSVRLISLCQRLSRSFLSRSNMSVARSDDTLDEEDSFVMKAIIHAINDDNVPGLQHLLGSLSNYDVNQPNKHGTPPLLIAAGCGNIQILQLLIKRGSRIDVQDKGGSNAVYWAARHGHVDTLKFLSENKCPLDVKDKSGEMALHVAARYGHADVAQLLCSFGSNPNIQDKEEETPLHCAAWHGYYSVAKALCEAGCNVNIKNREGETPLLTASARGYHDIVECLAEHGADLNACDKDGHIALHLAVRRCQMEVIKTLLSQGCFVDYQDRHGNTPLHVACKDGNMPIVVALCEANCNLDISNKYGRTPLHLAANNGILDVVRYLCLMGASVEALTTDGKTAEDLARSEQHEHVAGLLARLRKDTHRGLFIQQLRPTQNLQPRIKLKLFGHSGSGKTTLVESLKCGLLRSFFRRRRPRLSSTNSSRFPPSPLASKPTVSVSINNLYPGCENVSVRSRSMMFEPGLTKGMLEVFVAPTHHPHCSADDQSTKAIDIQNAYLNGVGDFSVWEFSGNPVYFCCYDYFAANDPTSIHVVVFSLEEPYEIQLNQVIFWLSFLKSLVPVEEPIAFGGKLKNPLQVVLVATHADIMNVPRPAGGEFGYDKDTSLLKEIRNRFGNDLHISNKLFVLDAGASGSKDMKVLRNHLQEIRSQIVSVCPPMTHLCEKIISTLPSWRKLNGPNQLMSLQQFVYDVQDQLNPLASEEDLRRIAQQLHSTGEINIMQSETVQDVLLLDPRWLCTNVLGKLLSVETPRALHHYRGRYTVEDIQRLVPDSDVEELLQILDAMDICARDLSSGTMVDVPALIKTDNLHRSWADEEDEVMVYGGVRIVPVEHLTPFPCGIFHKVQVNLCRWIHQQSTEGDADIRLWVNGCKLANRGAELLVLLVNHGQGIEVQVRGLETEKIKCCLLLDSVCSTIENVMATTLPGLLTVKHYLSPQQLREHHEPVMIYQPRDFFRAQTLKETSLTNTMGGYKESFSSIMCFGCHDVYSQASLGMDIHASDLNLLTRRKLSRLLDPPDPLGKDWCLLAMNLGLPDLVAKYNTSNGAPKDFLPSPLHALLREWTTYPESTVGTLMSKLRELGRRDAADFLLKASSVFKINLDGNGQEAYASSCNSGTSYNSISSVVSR

[17] = species: Danio rerio; test: Induction of morphological changes in 30 to 48 hrs post fertilized zebra fish embryo by microscopic method; assay type: functional
[18] = species: Danio rerio; test: Induction of morphological changes in 30 hrs post fertilized zebra fish embryo assessed as defect in tail musculature by measuring downward c-bend of body axis up to 200 uM by microscopic method; assay type: functional; method in brief: as §1
[19] = species: Danio rerio; test: Induction of morphological changes in 6 hrs post fertilized zebra fish embryo assessed as defect in notochord development up to 200 uM by microscopic method; assay type: functional; method in brief: as §1

## O=C(COc1cccc2ccccc12)Nc1cccc(C(=O)O)c1
[1]
  Activity: inactive
[2]
  Activity: Active
[3]
  Activity: Active
[4]
  Activity: inactive
[5]
  pIC50: 4.63
[6]
  Activity: inactive
[7]
  Activity: Active
[8]
  Activity: inactive
[9]
  Activity: inactive
[10]
  Activity: inactive
[11]
  pIC50: 5.39
[12]
  inhibition: inactive
[13]
  Activity: Toxic
[14]
  Activity: inactive
[15]
  inhibition: inactive
[16]
  pEC50: 4.40
[17]
  Activity: inactive
[18]
  Activity: inactive
[19]
  Activity: Active
